ChEMBL document CHEMBL4411287, “Discovery and optimization of a series of 3-substituted indazole derivatives as multi-target kinase inhibitors for the treatment of lung squamous cell carcinoma” (Eur J Med Chem, 2019)

What was measured:
[1] = Efflux ratio of permeability in human Caco2 cells at 5 uM after 120 mins by LC-MS/MS analysis; format: ADME, cell-based; conditions: Caco-2
Outline: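 Caco-2 (C2BBe1) monolayers grown to confluence on collagen-coated transwell polycarbonate membranes. Compound at 5 μM added apically or basolaterally in HBSS with 10 mM HEPES at pH 7.4 and 6.8. Duplicate samples taken at 120 min and analysed by LC-MS/MS. Efflux ratio = Papp(B→A)/Papp(A→B).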

[2] = target: Tyrosine-protein kinase BTK (Homo sapiens) (UniProt Q06187); assay: Inhibition of BTK (unknown origin) at 1000 nM relative to control
[3] = target: Macrophage colony-stimulating factor 1 receptor (Homo sapiens) (UniProt P07333); assay: Inhibition of CSF-1R (unknown origin) at 10 nM relative to control
[4] = target: Hepatocyte growth factor receptor (Homo sapiens) (UniProt P08581); assay: Inhibition of c-Met (unknown origin) at 10 nM relative to control
Outline: (§1)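 ELISA with purified recombinant kinase on plates precoated with poly(Glu,Tyr) 4:1 at 20 µg/mL. ATP 10 µM in HEPES pH 7.4 buffer with MgCl2, MnCl2, Na3VO4 and DTT. Run 60 min at 37 °C. Detected with anti-phosphotyrosine PY99, HRP secondary antibody and o-phenylenediamine, read at 490 nm. Inhibition % = [1 − A490/A490 control]×100. 1% DMSO as negative control.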

[5] = target: Platelet-derived growth factor receptor beta (Homo sapiens) (UniProt P09619); assay: Inhibition of PDGFR-beta (unknown origin) at 10 nM relative to control
Outline: (§2)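 Purified recombinant kinase domains run in ELISA on precoated poly(Glu,Tyr) 4:1 (20 µg/mL) with 10 µM ATP in 50 mM HEPES pH 7.4, 50 mM MgCl2, 0.5 mM MnCl2, 0.2 mM Na3VO4, 1 mM DTT; 1% DMSO control; 60 min at 37 °C. Phosphotyrosine read by PY99 antibody, HRP anti-mouse IgG, OPD/H2O2 at 490 nm; inhibition = [1−A490/A490control]×100%; two separate experiments.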

[6] = target: Vascular endothelial growth factor receptor 1 (Homo sapiens) (UniProt P17948); assay: Inhibition of VEGFR1 (unknown origin) at 10 nM relative to control; outline: as §1
NCI-H2286 = assay: Antitumor activity against human NCI-H2286 cells xenografted in SCID mouse assessed as tumor growth inhibition at 10 mg/kg, po qd for 10 consecutive days relative to control; format: functional; conditions: read-out: TGI
Outline: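 NCI-H2286 xenograft established by s.c. fragment implantation. At 100-150 mm³ mice were randomized (vehicle n=10, treated n=5) and given compound orally once daily for 10 days. Tumour volume = length×width²/2, measured twice weekly. TGI taken on the final day from change in volume relative to vehicle, with Student's t-test.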

[7] = Half life in ICR(CD-1) mouse at 10 mg/kg, po administered via gavage by triple quadrupole mass spectrometric analysis; format: ADME, organism-based; conditions: in vivo
Outline: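 Oral gavage at 1 mg/mL in 1% Tween80/water to male ICR mice (18-22 g, n=3). Plasma sampled at 0.25, 0.5, 1, 2, 4, 8 and 24 h, protein precipitated with methanol:acetonitrile (1:1) containing internal standard, and quantified by UPLC-triple quadrupole MS. AUC and MRT were taken from per-animal time-concentration curves. Cmax is the maximum plasma level and Tmax the time to reach it.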

[8] = system: T1, Discoidin domain-containing receptor 2 (Homo sapiens), Q16832 [I638F]; assay: Inhibition of DDR2 I638F mutant phosphorylation in human NCI-H2286 cells after 2 hrs by Western blot analysis; format: cell-based
T1 sequence (whole entry): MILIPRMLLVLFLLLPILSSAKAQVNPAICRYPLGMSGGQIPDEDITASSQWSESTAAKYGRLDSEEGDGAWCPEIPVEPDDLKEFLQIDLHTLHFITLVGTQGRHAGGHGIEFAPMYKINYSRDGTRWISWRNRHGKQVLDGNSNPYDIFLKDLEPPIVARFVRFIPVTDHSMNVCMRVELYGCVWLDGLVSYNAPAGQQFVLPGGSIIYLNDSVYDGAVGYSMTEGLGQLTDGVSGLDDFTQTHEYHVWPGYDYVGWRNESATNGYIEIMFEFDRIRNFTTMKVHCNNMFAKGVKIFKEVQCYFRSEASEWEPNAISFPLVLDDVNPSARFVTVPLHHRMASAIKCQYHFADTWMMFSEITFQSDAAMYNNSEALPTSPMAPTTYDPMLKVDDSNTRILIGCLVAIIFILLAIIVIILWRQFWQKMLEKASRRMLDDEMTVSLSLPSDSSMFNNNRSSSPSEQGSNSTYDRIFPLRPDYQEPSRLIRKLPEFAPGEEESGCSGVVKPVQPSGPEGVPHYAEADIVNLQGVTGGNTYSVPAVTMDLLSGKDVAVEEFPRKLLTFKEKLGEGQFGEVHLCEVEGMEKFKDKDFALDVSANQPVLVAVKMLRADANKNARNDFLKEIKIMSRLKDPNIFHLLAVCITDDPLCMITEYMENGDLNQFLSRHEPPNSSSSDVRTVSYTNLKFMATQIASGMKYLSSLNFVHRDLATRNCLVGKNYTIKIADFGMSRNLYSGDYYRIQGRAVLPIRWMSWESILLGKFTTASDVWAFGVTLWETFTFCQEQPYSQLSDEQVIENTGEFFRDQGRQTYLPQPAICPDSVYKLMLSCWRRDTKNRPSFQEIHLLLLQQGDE
Outline: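 NCI-H2286 cells exposed to compound for 2 h at 37 °C and lysed in SDS sample buffer. Lysates run on 10% SDS-PAGE and blotted to nitrocellulose. Membranes probed for phospho- and total DDR2, ERK and Akt, with GAPDH as loading control, and detected by HRP secondary antibody and enhanced chemiluminescence.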

[9] = target: Vascular endothelial growth factor receptor 2 (Homo sapiens) (UniProt P35968); assay: Inhibition of VEGFR2 (unknown origin) at 10 nM relative to control; outline: as §1
[10] = target: Angiopoietin-1 receptor (Homo sapiens) (UniProt Q02763); assay: Inhibition of Tie-2 (unknown origin) at 10 nM relative to control; outline: as §1
[11] = target: Tyrosine-protein kinase receptor UFO (Homo sapiens) (UniProt P30530); assay: Inhibition of AXL (unknown origin) at 10 nM relative to control
[12] = target: Voltage-gated inwardly rectifying potassium channel KCNH2 (Homo sapiens, UniProt Q12809); assay: Inhibition of human ERG by automated patch clamp electrophysiology assay
Outline: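 Automated patch clamp electrophysiology on the hERG channel.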

[13] = target: Receptor tyrosine-protein kinase erbB-2 (Homo sapiens) (UniProt P04626); assay: Inhibition of ErbB2 (unknown origin) at 10 nM relative to control; outline: as §2
[14] = target: Insulin-like growth factor 1 receptor (Homo sapiens) (UniProt P08069); assay: Inhibition of IGF1R (unknown origin) at 10 nM relative to control; outline: as §2
[15] = target: Epidermal growth factor receptor (Homo sapiens) (UniProt P00533); assay: Inhibition of EGFR (unknown origin) at 10 nM relative to control

Tyrosine-protein kinase receptor UFO (Homo sapiens), sequence (P30530 whole entry): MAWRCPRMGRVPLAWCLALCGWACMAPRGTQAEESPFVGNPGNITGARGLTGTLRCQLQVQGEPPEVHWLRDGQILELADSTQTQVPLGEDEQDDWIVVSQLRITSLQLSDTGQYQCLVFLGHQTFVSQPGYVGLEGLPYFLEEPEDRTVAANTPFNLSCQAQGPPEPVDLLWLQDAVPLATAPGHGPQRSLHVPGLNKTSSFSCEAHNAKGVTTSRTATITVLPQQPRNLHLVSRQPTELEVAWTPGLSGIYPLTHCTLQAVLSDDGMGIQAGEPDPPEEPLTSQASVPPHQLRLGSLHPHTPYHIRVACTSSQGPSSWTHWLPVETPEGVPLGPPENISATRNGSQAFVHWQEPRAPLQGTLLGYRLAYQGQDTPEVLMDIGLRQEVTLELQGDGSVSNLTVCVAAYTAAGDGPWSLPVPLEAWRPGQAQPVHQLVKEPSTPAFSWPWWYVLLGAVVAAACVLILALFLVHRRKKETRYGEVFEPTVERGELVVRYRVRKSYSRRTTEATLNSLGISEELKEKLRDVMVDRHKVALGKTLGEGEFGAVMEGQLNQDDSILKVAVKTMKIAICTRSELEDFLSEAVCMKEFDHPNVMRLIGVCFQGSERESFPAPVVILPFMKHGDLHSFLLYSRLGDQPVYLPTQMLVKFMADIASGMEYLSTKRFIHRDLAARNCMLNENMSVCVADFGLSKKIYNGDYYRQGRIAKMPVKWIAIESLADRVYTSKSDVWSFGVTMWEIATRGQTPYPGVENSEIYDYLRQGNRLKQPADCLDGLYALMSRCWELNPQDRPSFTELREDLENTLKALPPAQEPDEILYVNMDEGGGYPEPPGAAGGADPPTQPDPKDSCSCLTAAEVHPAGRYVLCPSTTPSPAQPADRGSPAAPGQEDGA
Macrophage colony-stimulating factor 1 receptor (Homo sapiens), sequence (P07333 whole entry): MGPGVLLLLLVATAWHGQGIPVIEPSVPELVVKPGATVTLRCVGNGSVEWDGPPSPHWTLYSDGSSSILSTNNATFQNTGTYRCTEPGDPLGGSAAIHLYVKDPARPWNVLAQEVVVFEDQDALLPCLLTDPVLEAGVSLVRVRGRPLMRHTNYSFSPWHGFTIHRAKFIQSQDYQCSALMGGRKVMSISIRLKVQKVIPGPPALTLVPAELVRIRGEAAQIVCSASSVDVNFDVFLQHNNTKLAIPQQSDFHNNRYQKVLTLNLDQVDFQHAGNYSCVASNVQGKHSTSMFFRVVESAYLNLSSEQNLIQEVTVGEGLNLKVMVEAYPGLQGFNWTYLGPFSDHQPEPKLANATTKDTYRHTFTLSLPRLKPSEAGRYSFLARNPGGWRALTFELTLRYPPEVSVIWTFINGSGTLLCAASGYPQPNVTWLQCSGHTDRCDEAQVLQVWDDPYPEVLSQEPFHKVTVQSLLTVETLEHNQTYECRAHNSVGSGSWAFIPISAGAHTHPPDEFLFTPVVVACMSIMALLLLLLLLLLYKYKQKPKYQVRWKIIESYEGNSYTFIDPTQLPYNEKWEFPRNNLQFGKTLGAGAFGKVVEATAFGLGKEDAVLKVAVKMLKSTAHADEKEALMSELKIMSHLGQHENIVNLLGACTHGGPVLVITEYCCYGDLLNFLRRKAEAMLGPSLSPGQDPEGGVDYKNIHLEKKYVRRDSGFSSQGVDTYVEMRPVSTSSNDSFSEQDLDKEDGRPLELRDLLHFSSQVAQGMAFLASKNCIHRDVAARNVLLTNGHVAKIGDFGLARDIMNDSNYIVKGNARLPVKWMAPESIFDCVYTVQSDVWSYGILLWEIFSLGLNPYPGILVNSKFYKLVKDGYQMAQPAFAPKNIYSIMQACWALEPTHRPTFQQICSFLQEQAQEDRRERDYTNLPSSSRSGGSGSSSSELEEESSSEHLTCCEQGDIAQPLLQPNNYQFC
Receptor tyrosine-protein kinase erbB-2 (Homo sapiens), sequence (P04626 whole entry): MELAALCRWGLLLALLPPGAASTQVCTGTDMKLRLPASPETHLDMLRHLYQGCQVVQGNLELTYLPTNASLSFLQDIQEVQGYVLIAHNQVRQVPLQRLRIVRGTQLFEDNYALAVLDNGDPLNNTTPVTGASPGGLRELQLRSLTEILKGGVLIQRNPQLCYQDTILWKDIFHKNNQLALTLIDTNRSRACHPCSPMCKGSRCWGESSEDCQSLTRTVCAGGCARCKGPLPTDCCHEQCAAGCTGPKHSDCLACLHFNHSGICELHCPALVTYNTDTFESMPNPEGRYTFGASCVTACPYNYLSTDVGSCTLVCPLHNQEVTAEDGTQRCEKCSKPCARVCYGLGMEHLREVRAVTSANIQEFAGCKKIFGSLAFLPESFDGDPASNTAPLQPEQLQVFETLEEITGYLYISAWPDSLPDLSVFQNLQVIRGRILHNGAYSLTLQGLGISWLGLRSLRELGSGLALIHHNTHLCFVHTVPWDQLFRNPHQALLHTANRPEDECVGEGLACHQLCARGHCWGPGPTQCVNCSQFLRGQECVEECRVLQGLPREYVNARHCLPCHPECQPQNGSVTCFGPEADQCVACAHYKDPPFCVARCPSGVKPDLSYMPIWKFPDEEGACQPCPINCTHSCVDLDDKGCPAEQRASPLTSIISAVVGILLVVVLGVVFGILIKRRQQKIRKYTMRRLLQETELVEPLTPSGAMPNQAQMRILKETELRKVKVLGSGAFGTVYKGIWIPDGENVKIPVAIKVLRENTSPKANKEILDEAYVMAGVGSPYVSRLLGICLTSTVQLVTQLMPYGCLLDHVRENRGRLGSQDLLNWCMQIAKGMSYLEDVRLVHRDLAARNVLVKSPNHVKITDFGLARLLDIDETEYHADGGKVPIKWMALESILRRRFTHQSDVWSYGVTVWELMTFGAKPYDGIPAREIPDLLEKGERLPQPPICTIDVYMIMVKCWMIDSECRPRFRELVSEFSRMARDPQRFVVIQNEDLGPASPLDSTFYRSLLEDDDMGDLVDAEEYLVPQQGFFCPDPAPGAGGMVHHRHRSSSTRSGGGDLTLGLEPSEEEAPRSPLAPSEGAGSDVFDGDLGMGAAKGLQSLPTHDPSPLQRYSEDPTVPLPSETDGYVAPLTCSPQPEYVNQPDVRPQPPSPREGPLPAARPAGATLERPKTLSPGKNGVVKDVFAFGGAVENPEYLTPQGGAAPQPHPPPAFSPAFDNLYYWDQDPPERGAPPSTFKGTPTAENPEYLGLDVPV
Platelet-derived growth factor receptor beta (Homo sapiens), sequence (P09619 whole entry, the tested form may be a part): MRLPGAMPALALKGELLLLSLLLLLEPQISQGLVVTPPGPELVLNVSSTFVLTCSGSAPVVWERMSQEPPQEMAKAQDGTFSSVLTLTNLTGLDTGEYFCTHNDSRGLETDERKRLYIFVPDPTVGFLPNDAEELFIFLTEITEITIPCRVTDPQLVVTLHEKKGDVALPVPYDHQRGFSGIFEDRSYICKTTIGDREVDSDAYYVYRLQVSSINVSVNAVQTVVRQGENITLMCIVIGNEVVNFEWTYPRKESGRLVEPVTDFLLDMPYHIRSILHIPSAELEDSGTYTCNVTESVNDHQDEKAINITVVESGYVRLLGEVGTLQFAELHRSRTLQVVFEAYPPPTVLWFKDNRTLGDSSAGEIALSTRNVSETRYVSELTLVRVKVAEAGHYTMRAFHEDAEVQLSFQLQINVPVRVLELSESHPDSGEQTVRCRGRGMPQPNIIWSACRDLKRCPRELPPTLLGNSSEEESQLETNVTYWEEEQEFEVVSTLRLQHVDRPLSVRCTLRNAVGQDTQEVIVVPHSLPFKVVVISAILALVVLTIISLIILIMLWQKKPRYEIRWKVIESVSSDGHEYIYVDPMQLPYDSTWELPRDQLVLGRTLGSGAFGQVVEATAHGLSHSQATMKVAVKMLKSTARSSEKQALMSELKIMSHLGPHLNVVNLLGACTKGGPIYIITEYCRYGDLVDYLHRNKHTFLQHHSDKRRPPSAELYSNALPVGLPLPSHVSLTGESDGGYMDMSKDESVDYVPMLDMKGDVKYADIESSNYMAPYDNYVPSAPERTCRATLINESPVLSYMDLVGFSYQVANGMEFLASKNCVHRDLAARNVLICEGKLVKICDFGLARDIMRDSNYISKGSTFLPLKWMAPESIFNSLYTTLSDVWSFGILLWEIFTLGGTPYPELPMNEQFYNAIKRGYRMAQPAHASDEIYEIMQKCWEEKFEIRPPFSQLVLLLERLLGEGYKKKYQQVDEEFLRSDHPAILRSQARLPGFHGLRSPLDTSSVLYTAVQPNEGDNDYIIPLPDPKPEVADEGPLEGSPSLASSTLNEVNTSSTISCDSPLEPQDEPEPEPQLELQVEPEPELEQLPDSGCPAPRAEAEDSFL
Tyrosine-protein kinase BTK (Homo sapiens), sequence (Q06187 whole entry): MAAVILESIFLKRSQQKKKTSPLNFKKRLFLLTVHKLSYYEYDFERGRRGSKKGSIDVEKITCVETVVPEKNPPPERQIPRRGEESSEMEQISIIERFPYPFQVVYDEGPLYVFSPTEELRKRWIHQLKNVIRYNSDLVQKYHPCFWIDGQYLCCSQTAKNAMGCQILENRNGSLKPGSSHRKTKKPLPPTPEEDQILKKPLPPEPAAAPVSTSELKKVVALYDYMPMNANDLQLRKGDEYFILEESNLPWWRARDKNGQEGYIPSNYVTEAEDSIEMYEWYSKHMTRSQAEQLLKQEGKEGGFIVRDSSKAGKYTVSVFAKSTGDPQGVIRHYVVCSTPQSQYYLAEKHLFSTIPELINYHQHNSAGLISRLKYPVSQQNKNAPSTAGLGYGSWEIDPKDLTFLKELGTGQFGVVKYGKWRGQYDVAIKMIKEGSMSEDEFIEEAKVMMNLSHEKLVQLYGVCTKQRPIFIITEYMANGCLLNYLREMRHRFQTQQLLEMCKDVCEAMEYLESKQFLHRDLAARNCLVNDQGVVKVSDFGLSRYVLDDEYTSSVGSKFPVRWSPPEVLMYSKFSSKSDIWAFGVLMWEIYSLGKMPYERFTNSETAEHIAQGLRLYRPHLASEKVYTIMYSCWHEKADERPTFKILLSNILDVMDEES

efflux ratio at 2 h, 5 µM [1]: 1.1
inhibition [2]: 80.9%
inhibition [3]: 65.3%
inhibition [4]: 0.2%
inhibition [5]: 59.5%
inhibition [6]: 25.8%
half-life [7]: 3.05 h
inhibition [8]: Dose-dependent effect
inhibition [9]: 90.1%
inhibition [10]: 10.4%
inhibition [11]: 42%
inhibition [13]: 8.2%
inhibition [14]: 0%
inhibition [15]: 10%
SMILES: Cc1ccc(C(=O)Nc2cccc(C(F)(F)F)c2)cc1-c1ccc2c(-c3cnn(C4CC4)c3)n[nH]c2c1
inhibition in vivo at 10 mg/kg (NCI-H2286): 82.8%
IC50 [12]: > 40 µM
